Results filed as inconclusive are left out. Active and inactive are the calls of the source.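 Rule for the calls: active = mean inhibition at 30 µM above 50% in every run; inconclusive = inhibition above 50% in some runs but not in others; inactive = inhibition at most 50% in every run.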
Tested on: human washed platelets, A23187-induced P-selectin, flow cytometry
Test: calcium ionophore platelet activation inhibition – cell-based, fluorescence, flow cytometry, platelets, selectivity assay (AID 2522)
Settings: at 30 µM, stronger effect = higher value
How it was run: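 Material: platelets / Reagent: Ca2+ ionophore A23187 at 10 µM, 15 min stimulation / Doses: single compound dose of 30 µM / Timing: 20 min compound pre-incubation, 15 min A23187, 20 min staining / Measured by: flow cytometry with PE-labeled anti-P-selectin antibody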

C/C(=N/NC(=O)C1CCCC1)c1ccc(NC(=O)C(F)(F)F)cc1
inhibition: 6% (inactive) | inhibition (measured here: inhibition, second run): 1%

From PubChem BioAssay AID2522 (Broad Institute, 2010)
